One data set addresses eIF4A1 (Homo sapiens, UniProt P60842). Description: Fluorescence polarization. The format is binding. The following applies: for rank in screen for enhancing eIF4A1:poly r(AG)8 RNA binding: 10 µM rocaglate, >200 rocaglates of BU-CMD collection. (In general: Polarisation of emitted light reports the rotation of a fluorescent probe.)
The target of another data set is eIF4A2 (Homo sapiens, UniProt Q14240). Description: Fluorescence polarization. The following applies: 10 µM CR-1–31-B, 10 nM FAM poly r(AG)8, 30 min RT. The data set is classed as binding. In a few lines:
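His6-eIF4A2 expressed in E. coli BL21(DE3), purified by Ni-NTA then Q-Sepharose. Varied eIF4A2 concentrations mixed with 10 nM FAM-poly r(AG)8, plus DMSO vehicle or test compound. Equilibrated 30 min at RT, then polarization read. Change in FP expressed relative to DMSO control; n = 3 ± SEM.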

Data set [1] concerns 80S ribosome assembly on (AG)10-FF/HCV/Ren mRNA. Description: Ribosome binding. To be noted: 500 nM compound, 100 nM eIF4A1, RRL, 600 µM cycloheximide. The data set is classed as biochemical, rabbit. In a few lines: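 32P-labeled (AG)10-FF/HCV/Ren mRNA preincubated with 100 nM eIF4A1 and 500 nM compound for 10 min at RT. Then added to rabbit reticulocyte lysate with 600 µM cycloheximide and incubated 10 min at 30 °C. Lysate sedimented on 10–30% glycerol gradients (SW40, 39,000 rpm, 3.5 h, 4 °C). Fractions collected and radioactivity measured by scintillation counting.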

A further data set concerns NIH/3T3 cells. Description: Sulforhodamine B. To be noted: read-out: IC50 cytotoxicity against NIH/3T3 cells; 4 day compound exposure. The format is cell-based.
The next data set relates to liver polysomes. Description: Liver polysome profiling after intraperitoneal delivery. The format is in vivo, mice. To be noted: 3 h after intraperitoneal injection; 0.5 mg/kg CMLD012612, 0.2 mg/kg CR-1–31-B.
The subject of data set [2] is cap-dependent translation (FF). Description: In vitro translation assay in Krebs-2 extracts. To be noted: Krebs-2 extracts programmed with mRNA. The format is biochemical. The method in brief: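 Reporter mRNA added at 10 ng/µL final. Incubated with or without compound 60 min at 30 °C; firefly luciferase read. IC50 from 3–5 independent experiments (6 concentration points), nonlinear regression fit.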

In another data set the test system is HEK293 cells. Description: [35S]-methionine labeling. The following applies: 1 h compound exposure; compared with CR-1–31-B and CMLD012073. The format is cell-based.
The test system of another data set is myr-Akt/Eµ-Myc lymphomas. Description: Lymphoma chemosensitization study. The data set is classed as in vivo, mice. The following applies: CMLD012612 0.2 mg/kg IP daily for 5 days + doxorubicin 10 mg/kg on day 2.

pIC50: −log10 of the molar value.

Chain of eIF4A1 (P60842 whole entry, species assumed): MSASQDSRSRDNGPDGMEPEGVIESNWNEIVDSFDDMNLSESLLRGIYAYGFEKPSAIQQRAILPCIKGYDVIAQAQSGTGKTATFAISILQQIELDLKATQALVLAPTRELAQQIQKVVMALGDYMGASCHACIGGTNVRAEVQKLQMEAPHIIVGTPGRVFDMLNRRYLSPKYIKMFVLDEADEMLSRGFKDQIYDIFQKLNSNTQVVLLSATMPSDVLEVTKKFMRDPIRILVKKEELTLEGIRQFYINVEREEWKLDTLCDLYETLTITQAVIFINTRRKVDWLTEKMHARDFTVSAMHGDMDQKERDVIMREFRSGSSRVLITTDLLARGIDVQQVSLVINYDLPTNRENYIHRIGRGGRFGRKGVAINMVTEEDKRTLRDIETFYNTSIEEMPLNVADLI
Chain of eIF4A2 (Q14240 whole entry, species assumed): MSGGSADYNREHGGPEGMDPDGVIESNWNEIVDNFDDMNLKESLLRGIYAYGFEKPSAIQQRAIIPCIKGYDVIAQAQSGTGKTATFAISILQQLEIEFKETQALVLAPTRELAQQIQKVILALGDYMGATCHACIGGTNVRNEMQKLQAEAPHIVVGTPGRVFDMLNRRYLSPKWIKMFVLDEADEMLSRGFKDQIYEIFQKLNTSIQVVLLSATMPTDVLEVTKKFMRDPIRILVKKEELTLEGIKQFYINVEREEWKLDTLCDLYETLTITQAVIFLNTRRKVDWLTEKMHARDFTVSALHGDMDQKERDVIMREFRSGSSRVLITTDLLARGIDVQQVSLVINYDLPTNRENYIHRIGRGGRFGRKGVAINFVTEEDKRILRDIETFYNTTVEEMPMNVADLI

As for `CONC(=O)[C@H]1[C@@H](O)[C@@]2(O)c3c(OC)cc(OC)cc3O[C@@]2(c2ccc(OC)cc2)[C@@H]1c1ccccc1` [CR-1–31-B], on eIF4A1 (500 nM eIF4A1, 30 min, change in FP vs vehicle), the “stimulation of eIF4A1 binding to poly rA(GAA)5” value is “preferentially stimulated”. The “binding activity of eIF4A1 to poly r(AG)8” value on eIF4A1 (10 µM CR-1–31-B, 10 nM FAM poly r(AG)8, 30 min RT) is on record as “enhanced”. In addition, the “rank in screen for enhancing eIF4A1:poly r(AG)8 RNA binding” value (shortened to “rank in screen”) on eIF4A1 is reported as “ranked highly”. The “binding activity of eIF4A2 to poly r(AG)8” value on eIF4A2 is “enhanced”. Moreover, the “assembly of the 80S ribosome on the mRNA” value in data set [1] is listed as “inhibited assembly of the 80S ribosome”. Also, the pIC50 in the data set with NIH/3T3 cells is about 8.07. For the same compound, the “suppression of liver polysomes” value in the data set with liver polysomes is reported as “effectively suppressed liver polysomes”.

As for `CONC(=O)[C@H]1[C@@H](O)[C@@]2(O)c3c(OC)cc(OC)cc3O[C@@]2(c2ccc(Br)cc2)[C@@H]1c1ccccc1` [SDS-1–0-21], on eIF4A1, the “rank in screen” value is “ranked highly”.

For the compound `COC(=O)[C@@H]1[C@@H](c2ccccc2)[C@]2(c3ccc(OC)cc3)Oc3cc(OC)cc(OC)c3[C@@]23N=C(C2CC2)N[C@@]13O` [CMLD012072], the “rank in screen” value on eIF4A1 is “Among the most potent”.

Turning to `COc1ccc([C@@]23Oc4cc(OC)cc(OC)c4[C@@]24NC(C)=NC4=C(C=O)[C@H]3c2ccccc2)cc1` [CMLD012607], the pIC50 in the data set on NIH/3T3 cells is 6.34.

Consider `COC(=O)[C@@H]1[C@@H](c2ccccc2)[C@]2(c3ccc(OC)cc3)Oc3cc(OC)cc(OC)c3[C@@]23N=C(C)N[C@@]13O` [CMLD012073], for which the “rank in screen” value on eIF4A1 is “Among the most potent”. In data set [2], the “potency at inhibiting cap-dependent translation (FF) relative to CR-1–31-B” value is given as ~ 3 fold. In addition, the “assembly of the 80S ribosome on the mRNA” value in data set [1] is reported as “inhibited assembly of the 80S ribosome”. In the data set with NIH/3T3 cells, the pIC50 is 8.00.

As for `COc1ccc([C@@]23Oc4cc(OC)cc(OC)c4[C@@]24N=C(C)N[C@@]4(O)[C@H](C(=O)N(C)OC)[C@H]3c2ccccc2)cc1` [CMLD012612], the pIC50 in the data set on NIH/3T3 cells was about 8.70. Moreover, the “inhibition of cellular translation (35S-methionine incorporation)” value in the data set with HEK293 cells was “surpasses those of our previous lead compounds”. In addition, the “suppression of liver polysomes” value in the data set on liver polysomes is recorded as “effectively suppressed liver polysomes”. In the data set with myr-Akt/Eµ-Myc lymphomas, the “duration of complete tumor loss (tumor-free survival)” value fell in the range of 15 to 16 days and the synergy with doxorubicin result is on record as “effectively synergized”. Besides, in the data set on eIF4A1^em1JP cells, the “cytotoxicity in eIF4A1^em1JP cells versus NIH/3T3” value is “significantly blunted”. Also, the “resistance of eIF4A^em1jp cells relative to parental NIH/3T3 cells” value with eIF4A1^em1JP cells (4 day compound exposure) is recorded as “at least 10 fold”.
